Source: ChEMBL document CHEMBL1153809, “7,7-Dimethylaporphine alkaloids from the stem of Guatteriopsis friesiana” (2009)
≈ marks a conversion by molar mass, not a printed value.

What was measured:
Format in all cases: functional
[1] = test system: Salmonella enterica; experiment: Antimicrobial activity against Salmonella choleraesuis ATCC 10708 after 48 hrs by TTC staining method; settings: ATCC 10708, 48 h
How it was run: (§1)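 Bacteria grown overnight at 36 °C on nutrient agar. Cells suspended in 0.85% NaCl to McFarland 0.5 (checked at 580 nm), then diluted to 10^4 CFU/mL. Broth microdilution in Mueller-Hinton broth, in duplicate. Samples tested at 1.0-0.016 mg/mL; chloramphenicol and nystatin references at 0.25-0.002 mg/mL. Incubated 36 °C for 48 h, then 0.5% TTC added. MIC is the lowest concentration inhibiting visible growth by TTC staining.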

[2] = test system: Staphylococcus aureus; experiment: Antimicrobial activity against Staphylococcus aureus ATCC 6538 after 48 hrs by TTC staining method; settings: ATCC 6538, 48 h; how it was run: as §1
[3] = test system: Escherichia coli; experiment: Antimicrobial activity against Escherichia coli ATCC 11775 after 48 hrs by TTC staining method; settings: ATCC 11775, 48 h; how it was run: as §1
[4] = test system: Pseudomonas aeruginosa; experiment: Antimicrobial activity against Pseudomonas aeruginosa ATCC 13388 after 48 hrs by TTC staining method; settings: ATCC 13388, 48 h; how it was run: as §1
[5] = test system: Micrococcus luteus; experiment: Antimicrobial activity against Micrococcus luteus ATCC 4968 after 48 hrs by TTC staining method; settings: ATCC 4968, 48 h; how it was run: as §1
[6] = test system: Staphylococcus epidermidis; experiment: Antimicrobial activity against Staphylococcus epidermidis ATCC 12228 after 48 hrs by TTC staining method; settings: ATCC 12228, 48 h; how it was run: as §1
[7] = test system: Bacillus subtilis; experiment: Antimicrobial activity against Bacillus subtilis ATCC 5061 after 48 hrs by TTC staining method; settings: ATCC 5061, 48 h; how it was run: as §1
[8] = test system: Enterococcus hirae; experiment: Antimicrobial activity against Enterococcus hirae ATCC 10541 after 48 hrs by TTC staining method; settings: ATCC 10541, 48 h; how it was run: as §1
[9] = test system: Prescottella equi; experiment: Antimicrobial activity against Rhodococcus equi ATCC 6939 after 48 hrs by TTC staining method; settings: Rhodococcus (subgen. Prescottella) equi, ATCC 6939, 48 h; how it was run: as §1
[10] = test system: Enterococcus faecium; experiment: Antimicrobial activity against Enterococcus faecium CCT 5079 after 48 hrs by TTC staining method; settings: CCT 5079, 48 h; how it was run: as §1
[11] = test system: Candida albicans; experiment: Antimicrobial activity against Candida albicans ATCC 10231 after 48 hrs by TTC staining method
How it was run: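 Yeast grown on Sabouraud dextrose agar. Cells suspended in 0.85% NaCl to McFarland 0.5 (checked at 580 nm), then diluted to 10^4 CFU/mL. Mueller-Hinton broth microdilution, in duplicate. Samples tested at 1.0-0.016 mg/mL; chloramphenicol and nystatin references at 0.25-0.002 mg/mL. Incubated 48 h at 36 °C, then 0.5% TTC added. MIC is the lowest concentration preventing visible growth by TTC stain.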

O=C(N[C@H](CO)[C@H](O)c1ccc([N+](=O)[O-])cc1)C(Cl)Cl [CHLORAMPHENICOL]
MIC [1]: 60 mg/L (≈ 186 µM)
MIC [2]: 20 mg/L (≈ 61.9 µM)
MIC [3]: 40 mg/L (≈ 124 µM)
MIC [4]: 850 mg/L (≈ 2630 µM)
MIC [5]: 50 mg/L (≈ 155 µM)
MIC [6]: 40 mg/L (≈ 124 µM)
MIC [7]: 20 mg/L (≈ 61.9 µM)
MIC [8]: 120 mg/L (≈ 371 µM)
MIC [9]: 40 mg/L (≈ 124 µM)
MIC [10]: 70 mg/L (≈ 217 µM)

NYSTATIN
MIC [11]: 50 mg/L

O=C1c2ccccc2-c2c3c(cc4ccnc1c24)OCO3 [LIRIODENINE]
MIC [1]: > 1000 mg/L
MIC [2]: > 1000 mg/L
MIC [3]: > 1000 mg/L
MIC [4]: > 1000 mg/L
MIC [5]: 150 mg/L (≈ 545 µM)
MIC [7]: 500 mg/L (≈ 1820 µM)
MIC [8]: 600 mg/L (≈ 2180 µM)
MIC ([11]; ATCC 10231, 48 h): > 1000 mg/L
MIC [9]: 10 mg/L (≈ 36.3 µM)
MIC [10]: 150 mg/L (≈ 545 µM)
